Screening results from PubChem.
Sampled rows, rich in hits. Any-hit rate of the full collection: about 9.2%.
H69AR growth 86K = growth inhibitors of human H69AR lung tumor cells; actives 6% (n = 85,000); viability, % at 10 µM; H69AR lung tumor viability, ATP luminescence, 72 h; active compounds read low; AID 598;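 active = viability at or below 40%; inactive = viability above 40%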;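 note: multidrug resistant small cell line overexpressing MRP-1 efflux transporter; 100% = mean luminescence of untreated control wells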
Lung fibro prol = blocks proliferation of human lung fibroblasts. LL 47 human lung fibroblast viability, ATP luminescence; active compounds read low. viability, % at 10 µM. actives 1.1% (n = 85,000);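 active = viability at or below 50% in the single dose screen; inactive = viability above 50%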;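 note: compound exposure lasted 72 h before the ATP readout; 100% = median luminescence of untreated cell-only wells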
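test system = LL 47 human lung fibroblasts | amount = 1,150 fibroblasts seeded per well | medium = 15% FBS in IMEM | times = overnight cell rest, 72 h compound treatment at 37 °C | measured by = CellTiter-Glo luminescence measuring cellular ATP | read-out = viability percentage against median untreated-cell control | benchmarks = cell-only wells, no compound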
ERa coact inh = blocks coactivator binding to human estrogen receptor alpha; P03372; TR-FRET ER-alpha LBD / SRC-1 peptide, estradiol-bound; inhibition, % at 25.6 µM; actives 1.7% (n = 86,000); AID 629; in the data active = inhibition above about 50%;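 note: 0% = receptor plus peptide control and 100% = peptide only without receptor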
HUVEC inhibit = blocks proliferation of human endothelial cells; HUVEC proliferation, CellTiter-Glo luminescence, 72 h; active compounds read low; viability, % at 10 µM (by protocol); actives 1.1% (n = 86,000);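 active = viability at or below 30%; inactive = viability above 30%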;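 note: 100% = median luminescence of DMSO-only cell control wells on each plate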
ERa coact pot = enhances coactivator binding to human estrogen receptor alpha; P03372; TR-FRET ERalpha-LBD/SRC-Cy5 coactivator binding, 2 h; 100 = basal binding, no effect; coactivator binding (% of control), % at 25.6 µM; actives 1.3% (n = 86,000); AID 639; in the data active = activity above about 200%;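 note: binding measured in presence of low estradiol as agonist stimulus; 0% = peptide alone without receptor and 100% = receptor with peptide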
ERb SRC1 inh = ER-beta (human) coactivator binding inhibition; AID 633; TR-FRET ER-beta LBD / SRC1-Cy5 peptide binding; receptor agonist-loaded with 1 µM estradiol; actives 1.3% (n = 86,000); inhibition, % at 25.6 µM; Q92731;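 active = compounds whose percent inhibition of the receptor-coactivator binding signal exceeds about 50% in the single-dose screen, limit read from the data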;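 note: 0% = receptor plus peptide wells without compound and 100% = peptide-only wells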
Target sequence (Q92731 whole entry, looked up, the tested form may be a part): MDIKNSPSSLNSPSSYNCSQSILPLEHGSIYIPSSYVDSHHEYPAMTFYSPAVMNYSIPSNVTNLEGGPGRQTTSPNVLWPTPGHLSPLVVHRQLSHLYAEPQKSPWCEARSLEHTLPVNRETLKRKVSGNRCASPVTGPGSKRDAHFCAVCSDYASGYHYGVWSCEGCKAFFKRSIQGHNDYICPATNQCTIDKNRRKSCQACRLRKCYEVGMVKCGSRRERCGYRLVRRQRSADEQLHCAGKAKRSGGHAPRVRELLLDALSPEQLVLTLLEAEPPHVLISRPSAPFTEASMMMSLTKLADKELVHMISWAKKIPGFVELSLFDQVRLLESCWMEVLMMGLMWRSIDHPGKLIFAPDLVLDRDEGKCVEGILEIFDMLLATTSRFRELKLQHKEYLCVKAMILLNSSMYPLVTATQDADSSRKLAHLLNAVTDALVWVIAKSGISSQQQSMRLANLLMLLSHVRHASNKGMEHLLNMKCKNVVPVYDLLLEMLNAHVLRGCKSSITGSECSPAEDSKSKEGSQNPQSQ
Active calls of the source: *; . = not tested or not shown; [ ] = another dose, or the depositor's remark.

SMILES	H69AR growth 86K	Lung fibro prol	ERa coact inh	HUVEC inhibit	ERa coact pot	ERb SRC1 inh
COc1ccc(C(c2nnnn2C(C)(C)C)N2CCN(c3nc4ccccc4s3)CC2)cc1 (configuration not stated)	82.9	99.9	-8.4	95.7	120.5	3.0
CN(C)c1nc(Oc2ccc(=O)[nH]n2)nc(N2CCCCC2)n1	97.7	93.3	-26.1	87.2	115.5	-15.9
CCc1nnc(NC(=O)CSc2nnc(-c3ccc(S(=O)(=O)N(CC)CC)cc3)n2CC)s1	99.6	98.4	26.0	100.3	90.0	12.7
C[C@]12CC[C@@H]3c4ccc(O)cc4CC[C@H]3[C@@H]1CC[C@@H]2O	27.2*	88.3	.	34.8	.	.
Cc1ccc2occ(C(c3nnnn3C3CCCC3)N3CCN(C(=O)c4ccco4)CC3)c(=O)c2c1 (configuration not stated)	59.9	100.2	-10.1	93.0	119.5	0.2
O=C(COC(=O)c1cc([N+](=O)[O-])ccc1NCc1ccccc1)NC1CCCc2ccccc21 (configuration not stated)	37.5*	55.6	16.0	72.2	99.7	9.1
Cc1ccc(CNC(=O)C2C3C=CC(C3)C2C(=O)O)cc1 (configuration not stated)	99.9	96.6	-8.2	101.4	119.5	-20.6
Cc1ccc(NC(=O)CN2C(=O)NC3(CCC(C)CC3)C2=O)c(Cl)c1 (configuration not stated)	87.3	95.3	-1.9	100.2	143.0	9.4
CCOC(=O)CN(C(=O)CSc1nnc(COc2ccc(OC)cc2)n1C)c1ccccc1	95.5	89.6	-4.4	97.4	98.2	6.7
CCCCCCSc1nc(O)c(C2OC(=O)c3c2ccc(OC)c3OC)c(=O)n1-c1ccccc1 (configuration not stated)	90.5	96.5	9.3	79.8	59.2	-0.3
O=C(CN(Cc1ccc(F)cc1)C(=O)CCC(=O)Nc1ccccn1)NCc1ccco1	97.2	94.8	-1.2	90.4	120.2	1.3
CCOC(=O)c1ccccc1NC(=O)CSc1nnc(C(C)C)n1CC	73.6	97.7	0.0	95.1	103.8	4.3
O=C(C(Cc1ccccc1)n1cccc1)N1CCN(c2ncccn2)CC1 (configuration not stated)	94.3	103.6	4.4	106.7	103.6	-9.7
CCn1cc(C(=O)NCc2cccnc2)c(=O)c2cc(F)c(N3CCN(C(=O)c4ccco4)CC3)cc21	34.7*	102.0	0.6	107.0	110.0	-1.1
COc1cccc(C2/C(=C(\O)c3ccc4c(c3)OCCO4)C(=O)C(=O)N2CCCN(C)C)c1OC (configuration not stated)	99.6	105.8	-6.8	94.0	98.7	2.0
O=C(Oc1ccc(N2C(=O)CCC2=O)cc1)c1ccco1	92.3	93.6	60.0*	88.8	103.1	3.8
CC(Cc1cccs1)NC(=O)Nc1ccc(Cl)c(Cl)c1 (configuration not stated)	25.7*	105.6	3.0	56.4	89.1	-12.6
N#Cc1nc(-c2ccc(OCc3ccc(Cl)cc3)cc2)oc1N1CCOCC1	67.6	95.8	49.5	81.2	277.6*[fluorescence artefact?]	25.1
COc1ccc(C(=O)Nc2nc3cc(OC)c(OC)cc3c(=O)[nH]2)cc1	13.3*	77.7	9.3	56.6	434.3*	22.3
COCC(C)OC(=O)c1c(N)n(CC(C)C)c2nc3ccccc3nc12 (configuration not stated)	41.4	104.3	-3.2	92.2	91.0	-15.6
CC(C)Oc1ccc(C(=O)Nc2ccccc2N2CCCC2)cc1	32.1*	88.0	0.7	111.2	117.2	-5.3
CCOC(=O)c1nnn(-c2nonc2-n2cccc2)c1CCl	1.5*	35.3*	0.0	3.3*	116.3	1.9
COc1cc2ccccc2cc1C(=O)Nc1ccc(N2CCN(C)CC2)cc1	7.1*	72.2	16.5	9.0*	93.1	24.4
Cc1ccc(OCC(=O)Nc2ccc(-c3nc4ncccc4o3)cc2)c(C)c1	33.5*	97.3	50.7*[fluorescence artefact?]	70.9	156.9	45.0
COc1cccc(C2=NOC(C(=O)NCCN3CCOCC3)C2)c1 (configuration not stated)	93.9	96.7	-5.0	97.9	119.2	-10.6
SMILES	H69AR growth 86K	Lung fibro prol	ERa coact inh	HUVEC inhibit	ERa coact pot	ERb SRC1 inh
COC(=O)Cc1c(C)nc2nc(NCc3cccc([N+](=O)[O-])c3)[nH]n2c1=O	102.5	106.6	2.5	96.8	105.7	16.5
CC(C)OCCCNC(=O)c1ccncc1	93.0	100.3	-0.3	100.5	121.9	-5.6
O=C(COc1ccccc1)Nc1ccc(Cl)c(-c2nc3ncccc3o2)c1	101.5	105.3	50.3*	86.5	225.6*[fluorescence artefact?]	43.7
CSc1nc(-c2ccccc2)nc2[nH]ccc(=O)c12	50.2	95.1	51.6*[fluorescence artefact?]	83.2	317.0*	24.9
O=C(NCc1ccccc1)c1ccc2nccnc2c1	101.2	101.0	16.0	95.5	89.8	1.1
C=CCn1c(=O)c2ccccc2n2c(SCc3csc(-c4ccccc4)n3)nnc12	46.5	100.7	0.5	89.5	174.1	-0.3
CC(C)(C)c1ccc(C(=O)N2CCC(C(=O)NCc3ccco3)CC2)cc1	85.4	87.0	0.3	91.2	117.1	7.8
Cc1cc(NC(=O)COC(=O)c2ccc(S(=O)(=O)N3CCCc4ccccc43)cc2)no1	22.9*	74.9	-0.7	67.7	98.2	-1.8
Cc1ccc(Cn2c(SCC(=O)NCC3CCCO3)nc3c(sc4ccccc43)c2=O)cc1 (configuration not stated)	100.8	92.9	19.2	92.2	152.2	10.1
COCCn1c(N)c(C(=O)NCC2CCCO2)c2nc3ccccc3nc21 (configuration not stated)	58.2	91.0	-8.9	72.1	109.5	9.6
c1ccc2c(c1)oc1c(Nc3ccc(CN4CCOCC4)cc3)ncnc12	3.5*	97.9	-0.9	5.4*	86.4	4.0
CCN1CCN(Cc2ccc(NC(=O)Nc3cccs3)cc2)CC1	100.5	97.3	40.3	99.3	70.6	71.8*[fluorescence artefact?]
OCCN1CCN(c2nc(-c3ccccc3)nc3c2oc2ccccc23)CC1	23.7*	19.9*	0.1	11.8*	100.0	0.5
CCOc1ccc2nc(SCC(=O)N3CCCCCC3)c(C#N)cc2c1	38.1*	.	6.9	91.4	190.9	16.6
COCCCn1c2nc3ccccc3nc2c2c(=O)n(-c3ccccc3OC)c(C)nc21	79.9	100.8	12.2	72.6	318.9*	4.7
COC(=O)c1ccc(Cn2nc(C)cc2C)cc1	105.8	101.5	-6.5	95.0	90.6	-4.2
O=C(NCC(=O)N(CC1CCCO1)C1(C(=O)NC2CCCCC2)CCCCC1)c1ccccc1 (configuration not stated)	.	.	1.7	.	121.9	-3.9
C/C(Sc1nnc(Cc2ccccc2)o1)=C(/O)c1ccccc1	98.3	92.5	-15.3	87.4	95.3	16.0
Cc1ccc2nc(/C(C#N)=C\c3ccc(N4CCCCC4)c([N+](=O)[O-])c3)[nH]c2c1	17.5*	98.2	82.0*	106.2	73.7	35.7
COc1cc(C)c(C(N)=O)c(OC)n1	104.7	105.1	-1.8	110.5	102.9	-5.4
COc1ccc2c(c1[N+](=O)[O-])CCC/C2=N/OC(=O)c1ccccc1SC	96.7	111.4	2.6	111.5	99.4	11.1
CCCCCn1c(=NC(C)=O)c(C#N)cc2c(=O)n3cccc(C)c3nc21	49.6	88.8	30.0	89.8	83.0	24.8
CCC(=O)OCCNc1cc(Sc2nc3ccccc3s2)c2nonc2c1[N+](=O)[O-]	1.3*	3.7*	-5.5	56.3	80.8	-12.1
